Source: ChEMBL document CHEMBL2150971, “Selective depletion of mutant p53 by cancer chemopreventive isothiocyanates and their structure-activity relationships” (J Med Chem, 2011)
Active and inactive are the calls of the source.

Tests used:
[1] = system: Cellular tumor antigen p53 (Homo sapiens), P04637 [R280K]; experiment: Induction of p53 R280K mutant depletion in human MDA-MB-231 cells at 10 uM by immunoblot analysis; assay type: cell-based
How it was run: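 MDA-MB-231 cells treated with 10 µM for 24 h; whole-cell lysates immunoblotted for p53 (DO-1) with β-actin loading control, ECL.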

[2] = system: Cellular tumor antigen p53 (Homo sapiens), P04637 [G245C]; experiment: Induction of p53 G245C mutant depletion in human NCI-H596 cells at 20 uM by immunoblot analysis; assay type: cell-based
[3] = system: MDA-MB-231; experiment: Induction of apoptosis in human MDA-MB-231 cells expressing p53 R280K mutant at 10 uM incubated for 24 hrs by FITC/Annexin-V staining method; assay type: functional, cell-based
How it was run: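 MDA-MB-231 cells at 40–50% confluency treated with DMSO or 10 µM in DMSO for 24 h; washed in cold PBS, stained with FITC-Annexin V and propidium iodide, analysed by flow cytometry; early apoptotic (Annexin V+/PI−) fraction; mean ± SD of three experiments, unequal-variance two-sample t-test.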

[4] = system: Cellular tumor antigen p53 (Homo sapiens), P04637 [G245C]; experiment: Induction of covalent cysteine modification at p53 G245C mutant in human NCI-H596 cells at 100 uM incubated for 1 hr by monochlorobimane fluorometric assay; assay type: cell-based
[5] = system: Cellular tumor antigen p53 (Homo sapiens), P04637 [G245C]; experiment: Induction of p53 G245C mutant depletion in human NCI-H596 cells at 40 uM incubated for 2 hrs by immunoblot analysis; assay type: cell-based
How it was run: (§1)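 H596 cells (G245C p53), maintained in DMEM or RPMI-1640 with 10% FBS, treated either at 15 µM for varying times up to 24 h or at varying concentrations (10–60 µM) for 2 h; whole-cell lysates, equal protein on SDS gels, PVDF, blotted with p53 DO-1 and β-actin antibodies, ECL.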

[6] = system: Cellular tumor antigen p53 (Homo sapiens), P04637 [G245C]; experiment: Induction of conformational changes in p53 G245C mutant in human NCI-H596 cells at 60 uM incubated for 1 hr at 32 degC by tryptophan fluorescence emission spectroscopy; assay type: cell-based
How it was run: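 6 µM purified G245C p53 DNA-binding domain incubated 1 h at 32 °C alone, with DMSO or 60 µM agent; intrinsic fluorescence emission 285–400 nm, excitation 280 nm, slit 5 nm, 3 scans averaged.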

[7] = system: H1299; experiment: Induction of temperature sensitive p53 143A mutant depletion in human H1299 cells at 15 uM incubated for 24 hrs at 32.5 degC by immunoblot analysis; assay type: cell-based
[8] = system: Cellular tumor antigen p53 (Homo sapiens), P04637 [R273H]; experiment: Induction of p53 R273H mutant depletion in human MDA-MB-468 cells at 15 uM by immunoblot analysis; assay type: cell-based; conditions: TDE = time-dependent effect
How it was run: (§2)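 Mutant-p53 lines SCC-4, MDA-MB-468 and MDA-MB-231 exposed to 15 µM for a time course; lysates immunoblotted with p53 DO-1 and β-actin antibodies, ECL detection.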

[9] = system: DU-145; experiment: Induction of p53 […] mutant depletion in human DU145 cells at 10 uM by immunoblot analysis; assay type: cell-based; conditions: TDE = time-dependent effect
How it was run: (§3)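 DU145 and SW480 cells exposed to 10 µM for a time course; lysates immunoblotted with p53 DO-1 and β-actin antibodies, ECL detection.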

[10] = system: Cellular tumor antigen p53 (Homo sapiens), P04637 [R280K]; experiment: Induction of p53 R280K mutant depletion in human MDA-MB-231 cells at 15 uM by immunoblot analysis; assay type: cell-based; conditions: TDE = time-dependent effect; how it was run: as §2
[11] = system: MDA-MB-231; experiment: Induction of apoptosis in human MDA-MB-231 cells expressing p53 R280K mutant assessed as caspase-3 activation incubated for 24 hrs; assay type: functional, cell-based
How it was run: (§4)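 Cells treated with DMSO or drug for 24 h, lysed in ice-cold kit buffer; 100–200 µg protein incubated with Ac-DEVD-p-nitroaniline at 37 °C for 2–4 h; p-nitroanilide read at 405 nm; mean ± SD of three independent experiments.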

[12] = target: Cellular tumor antigen p53 (Homo sapiens) (UniProt P04637); experiment: Induction of p53 depletion in human HCT116 cells at 20 uM incubated for 2 to 24 hrs by immunoblot analysis; assay type: cell-based; conditions: HCT-116
How it was run: (§5)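 Wild-type p53 lines HCT116, A549 and MCF-7 treated with 20 µM for 2, 4, 8 and 24 h; lysates immunoblotted for p53 (DO-1) and β-actin, ECL.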

[13] = system: NCI-H596; experiment: Effect on DR5 protein expression in human NCI-H596 cells by immunoblot analysis; assay type: functional, cell-based
How it was run: (§6)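 H596 lung cancer cells treated with 15 µM; whole-cell lysates in HEPES pH 7.4/Triton X-100 lysis buffer with protease and phosphatase inhibitors; equal protein resolved on 4–12% Bis-Tris gels, transferred to PVDF, immunoblotted; ECL detection.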

[14] = system: A549; experiment: Induction of apoptosis in human A549 cells expressing wild type p53 assessed as caspase-3 activation incubated for 24 hrs; assay type: functional, cell-based; how it was run: as §4
[15] = system: NCI-H596; experiment: Effect on Bax protein expression in human NCI-H596 cells by immunoblot analysis; assay type: functional, cell-based; how it was run: as §6
[16] = target: Cellular tumor antigen p53 (Homo sapiens) (UniProt P04637); experiment: Induction of p53 depletion in human MCF10A cells at 15 uM incubated for 2 to 24 hrs by immunoblot analysis; assay type: cell-based; conditions: MCF-10A
How it was run: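 MCF-10A normal mammary epithelial cells treated with 15 µM for 2, 4, 8 and 24 h; lysates immunoblotted for p53 (DO-1) and β-actin, ECL.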

[17] = system: Cellular tumor antigen p53 (Homo sapiens), P04637 [R273H]; experiment: Induction of p53 R273H mutant depletion in human SW480 cells at 10 uM by immunoblot analysis; assay type: cell-based; conditions: TDE = time-dependent effect; how it was run: as §3
[18] = system: SW480; experiment: Induction of apoptosis in human SW480 cells expressing p53 R273H mutant assessed as caspase-3 activation incubated for 24 hrs; assay type: functional, cell-based; how it was run: as §4
[19] = system: NCI-H596; experiment: Effect on HSP90 protein expression in human NCI-H596 cells by immunoblot analysis; assay type: functional, cell-based; how it was run: as §6
[20] = system: NCI-H596; experiment: Effect on p53 mRNA expression in human NCI-H596 cells at 15 uM incubated for 2 to 6 hrs by RT-PCR; assay type: functional, cell-based
How it was run: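 H596 cells exposed to 15 µM for 2, 4 and 6 h, vehicle DMSO; total RNA extracted, one-step RT-PCR for p53 and β-actin mRNA.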

[21] = target: Cellular tumor antigen p53 (Homo sapiens) (UniProt P04637); experiment: Induction of p53 depletion in human A549 cells at 20 uM incubated for 2 to 24 hrs by immunoblot analysis; assay type: cell-based; how it was run: as §5
[22] = system: Cellular tumor antigen p53 (Homo sapiens), P04637 [G245C]; experiment: Induction of p53 G245C mutant depletion in human NCI-H596 cells at 15 uM by immunoblot analysis; assay type: cell-based; conditions: TDE = time-dependent effect; how it was run: as §1
[23] = system: H1299; experiment: Induction of non-temperature sensitive p53 175H mutant depletion in human H1299 cells at 15 uM incubated for 24 hrs at 37 degC by immunoblot analysis; assay type: cell-based
[24] = system: Cellular tumor antigen p53 (Homo sapiens), P04637 [G245C]; experiment: Induction of p53 G245C mutant depletion in human NCI-H596 cells incubated for 2 to 6 hrs by immunoblot analysis; assay type: cell-based; how it was run: as §1
[25] = system: H1299; experiment: Induction of temperature sensitive p53 143A mutant depletion in human H1299 cells at 15 uM incubated for 24 hrs at 37 degC by immunoblot analysis; assay type: cell-based
[26] = target: Cellular tumor antigen p53 (Homo sapiens) (UniProt P04637); experiment: Induction of p53 activation in human MCF7 cells at 20 uM incubated for 24 hrs by immunoblot analysis; assay type: cell-based; how it was run: as §5
[27] = system: NCI-H596; experiment: Effect on JNK protein expression in human NCI-H596 cells by immunoblot analysis; assay type: functional, cell-based; how it was run: as §6
[28] = system: MDA-MB-468; experiment: Induction of apoptosis in human MDA-MB-468 cells expressing p53 R273H mutant assessed as caspase-3 activation incubated for 24 hrs; assay type: functional, cell-based; how it was run: as §4
[29] = system: NCI-H596; experiment: Induction of apoptosis in human NCI-H596 cells expressing p53 G245C mutant assessed as caspase-3 activation incubated for 24 hrs; assay type: functional, cell-based; how it was run: as §4
[30] = system: HCT-116; experiment: Induction of apoptosis in human HCT116 cells expressing wild type p53 assessed as caspase-3 activation incubated for 24 hrs; assay type: functional, cell-based; how it was run: as §4
[31] = target: Cellular tumor antigen p53 (Homo sapiens) (UniProt P04637); experiment: Induction of p53 depletion in human MCF7 cells at 20 uM incubated for 2 to 24 hrs by immunoblot analysis; assay type: cell-based; how it was run: as §5
[32] = system: H1299; experiment: Induction of non-temperature sensitive p53 175H mutant depletion in human H1299 cells at 15 uM incubated for 24 hrs at 32.5 degC by immunoblot analysis; assay type: cell-based
[33] = system: MCF7; experiment: Induction of apoptosis in human MCF7 cells expressing wild type p53 assessed as caspase-3 activation incubated for 24 hrs; assay type: functional, cell-based; how it was run: as §4
[34] = system: Cellular tumor antigen p53 (Homo sapiens), P04637 [P151S]; experiment: Induction of p53 P151S mutant depletion in human SCC4 cells at 15 uM by immunoblot analysis; assay type: cell-based; conditions: SCC-4, TDE = time-dependent effect; how it was run: as §2
[35] = system: Cellular tumor antigen p53 (Homo sapiens), P04637 [G245C]; experiment: Induction of p53 G245C mutant depletion in human NCI-H596 cells at 20 uM incubated for 2 hrs by immunoblot analysis; assay type: cell-based; how it was run: as §1
[36] = system: Cellular tumor antigen p53 (Homo sapiens), P04637 [G245C]; experiment: Induction of p53 G245C mutant depletion in human NCI-H596 cells at 10 uM incubated for 2 hrs by immunoblot analysis; assay type: cell-based; how it was run: as §1
[37] = system: Cellular tumor antigen p53 (Homo sapiens), P04637 [G245C]; experiment: Induction of p53 G245C mutant depletion in human NCI-H596 cells at 15 uM up to 24 hrs by immunoblot analysis; assay type: cell-based; how it was run: as §1
[38] = system: Cellular tumor antigen p53 (Homo sapiens), P04637 [G245C]; experiment: Induction of p53 G245C mutant depletion in human NCI-H596 cells at 60 uM after 2 hrs by immunoblot analysis; assay type: cell-based; how it was run: as §1

Measured: Activity

S=C=NCC1CCCCC1
inactive: [1] | [2] | [3] | [4]

COc1ccc(CN=C=S)cc1
active: [1] | [2] | [4]

C=CCN=C=S
inactive: [1] | [2] | [4] | [5]

S=C=NCc1ccc(Cl)cc1
active: [1] | [2] | [4]

S=C=NC(c1ccccc1)(c1ccccc1)c1ccccc1
inactive: [1] | [2] | [3] | [4]

C[C@@H](N=C=S)c1ccccc1
inactive: [1] | [2]
active: [6]

S=C=NCCc1ccccc1
inactive: [7] | [12] | [13] | [14] | [15] | [16] | [19] | [20] | [21] | [27] | [30] | [31] | [33]
active: [8] tde | [9] tde | [10] tde | [11] | [17] tde | [1] | [18] | [2] | [22] tde | [23] | [24] Dose-dependent effect | [25] | [26] | [4] | [28] | [29] | [32] | [34] tde

S=C=Nc1ccccc1
inactive: [1] | [2] | [4]

S=C=NCCCCc1ccccc1
active: [1] | [2] | [3]

S=C=NCCCc1ccccc1
active: [1] | [2] | [3] | [4]

S=C=NCCCCCc1ccccc1
active: [1] | [2]

S=C=NCC(c1ccccc1)c1ccccc1
active: [1] | [2] | [3] | [4]

S=C=NCc1ccccc1
active: [35] | [6] | [36] | [1] | [2] | [3] | [4]

S=C=NCc1ccc(Oc2ccccc2)cc1
active: [6] | [1] | [2]

C[S+]([O-])CCCCN=C=S (centres undefined)
inactive: [6] | [1] | [2] | [3] | [4] | [5]

S=C=NCCCCCCc1ccccc1
active: [1] | [2]

CNCCc1ccccc1
inactive: [37] | [2] | [38]
